From ChEMBL document CHEMBL1122317, “Role of substrate lipophilicity on the N-demethylation and type I binding of 3-O-alkylmorphine analogues” (J Med Chem, 1983) come the findings set out here.

Holding throughout (format): ADME
Data set [1] is described as follows: Maximum optimal dose expressed as OD max X 10e-(2/3) mg. The method in brief: (§1)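 Type I difference spectra recorded at 350–500 nm in washed liver microsomes from fed, untreated 180–250 g male CD rats, 3 mg protein/mL in 0.15 M KCl-0.05 M Tris. Split-beam cuvettes were warmed to 37 °C for 5 min, then substrate added stepwise to the sample side and buffer to the reference. Ks came from double-reciprocal plots of the 390–420 nm absorbance difference. Triplicate determinations.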

A short description of data set [2]: Spectral dissociation constant of the compound. As to conditions: read-out: Ks. Put shortly:
as §1

The nature of data set [3]: Michaelis constant in O-dealkylation. Put shortly: (§2)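 Octyl[6-3H]morphine N- and O-dealkylation assayed radiometrically in rat liver microsomes (1 mg protein/mL). Triplicate 20-min incubations used eight substrate concentrations from 0.1 to 1.0 mM. Reactions were stopped with acetone and extracted, then metabolites were located by UV, scraped and counted by scintillation. Km and Vmax came from Lineweaver-Burk plots, averaged over three separate studies.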

Data set [4] can be described thus: Vmax value in O-dealkylation. Put shortly:
as §2

Data set [5] in a line: Vmax value in N-demethylation. Put shortly:
(§3)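 Male CD rat hepatic microsomes (1 mg protein/mL) in 0.15 M KCl-0.05 M Tris with 5 mM MgCl2 and an NADPH-generating system (0.33 mM NADP, 5.5 mM glucose 6-phosphate, 0.67 U/mL G6PDH). Incubated in air for 10 min at 37 °C. Formaldehyde measured colorimetrically with acetylacetone at 412 nm, correcting for substrate-free blanks. Km and Vmax taken from triplicates at 11 substrate concentrations.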

The nature of data set [6]: Michaelis constant in N-demethylation. Put shortly: as §3
Data set [7] in a line: Spectral dissociation constant of the compound; ND = no detectable binding spectra. The method in brief:
as §1

The nature of data set [8]: Rate of ethylmorphine N-demethylase in the presence of various concentrations (uM) at 20 uM concentration. Put shortly:
(§4)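 2 mM 3-O-ethylmorphine was N-demethylated for 10 min at 37 °C by male CD rat liver microsomes (1 mg protein/mL) with an NADPH-generating system, with 0, 20, 200 or 2000 μM added decyl or dodecyl analogue. Formaldehyde was read colorimetrically at 412 nm. Rate is nmol/min/mg protein, from triplicate incubations.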

A short description of data set [9]: Rate of ethylmorphine N-demethylase in the presence of various concentrations (uM) at 2000 uM concentration. Put shortly: as §4
The nature of data set [10]: Rate of ethylmorphine N-demethylase in the presence of various concentrations (uM) at 0 uM concentration. The method in brief:
as §4

The nature of data set [11]: Rate of ethylmorphine N-demethylase in the presence of various concentrations (uM) at 200 uM concentration. Put shortly: as §4
Data set [12] in a line: Maximum optimal dose expressed as OD max X 10e-(2/3) mg; ND = no detectable binding spectra. Put shortly: as §1

In data set [1], `CCCCCOc1ccc2c3c1OC1C(O)C=CC4C(C2)N(C)CCC341.Cl` (configuration not stated) displayed an OD max of 2 mg. For the same molecule, the Kd in data set [2] came out at 14.6 µM.
On to `CCOc1ccc2c3c1OC1C(O)C=CC4C(C2)N(C)CCC341.Cl` (configuration not stated), for which the values for the Km in [3] and in data set [6] were 55 µM and 245 µM, respectively. Moreover, the Vmax in [4] came out at 1.86 nM/min; in data set [5] it was 9.31 nM/min. The molecule further displayed an OD max in [1] of 1.9 mg. For the same molecule, the Kd in data set [2] is 29.1 µM.
Consider `CCCOc1ccc2c3c1OC1C(O)C=CC4C(C2)N(C)CCC341.Cl` (configuration not stated), for which the OD max in [1] stood at 1.8 mg. In addition, the Kd in [2] was 28.4 µM.
The molecule `CCCCOc1ccc2c3c1OC1C(O)C=CC4C(C2)N(C)CCC341.Cl` (configuration not stated) yielded an OD max in data set [1] of 2.06 mg. The Kd in [2] came to 18.1 µM.
As to `CCCCCCCCCCCCOc1ccc2c3c1OC1C(O)C=CC4C(C2)N(C)CCC341.Cl` (configuration not stated), the Ks result in data set [7] is given as “No detectable binding spectra”. Also, the Rate is 8.81 nM/min in data set [8], 9.06 nM/min in [9], 8.92 nM/min in [10] and 8.98 nM/min in data set [11]. In data set [12], the OD max entry was “No detectable binding spectra”.
As to `CCCCCCCCOc1ccc2c3c1OC1C(O)C=CC4C(C2)N(C)CCC341.Cl` (configuration not stated), the Km in data set [3] is 125 µM; in [6], 67 µM. Besides, the Vmax came to 3.57 nM/min in data set [4] and 1.98 nM/min in data set [5]. The same molecule came in with an OD max in [1] of 2.1 mg. In addition, in [2], the Kd stood at 8.8 µM.
In turn, `CCCCCCOc1ccc2c3c1OC1C(O)C=CC4C(C2)N(C)CCC341.Cl` (configuration not stated) gave an OD max in data set [1] of 1.9 mg. In addition, in data set [2], the Kd came out at 12.8 µM.
On to `CCCCCCCCCCOc1ccc2c3c1OC1C(O)C=CC4C(C2)N(C)CCC341.Cl` (configuration not stated), for which, in data set [7], the Ks entry is recorded as “No detectable binding spectra”. The Rate in [8] was determined as 8.92 nM/min; in data set [9], 9.22 nM/min; in [10], 9.11 nM/min; in data set [11] it was 9.12 nM/min. The OD max entry in [12] is listed as “No detectable binding spectra”.
In data set [1], `CCCCCCCCCOc1ccc2c3c1OC1C(O)C=CC4C(C2)N(C)CCC341.Cl` (configuration not stated) gave an OD max of 2.15 mg. The Kd in data set [2] is 7.6 µM.
`CCCCCCCOc1ccc2c3c1OC1C(O)C=CC4C(C2)N(C)CCC341.Cl` (configuration not stated) returned an OD max in data set [1] of 1.8 mg. In addition, in data set [2], the Kd came out at 11.4 µM.
Turning to `COc1ccc2c3c1O[C@H]1[C@@H](O)C=C[C@H]4[C@@H](C2)N(C)CC[C@@]341.O=S(=O)(O)O`, the OD max in data set [1] turned out to be 1.85 mg.

What is called Km is the substrate concentration at which the rate is half of its maximum. In general, Vmax refers to the top rate of the reaction or transport when substrate is in excess.
